From ChEMBL document CHEMBL5550188, “Detection of a Mitochondrial Fragmentation and Integrated Stress Response Using the Cell Painting Assay” (2024)
The source made the active and inactive calls. The rule behind the calls is not given here.

What was measured:
U2OS [1] = assay: Induction of integrated stress response in human U2OS cells assessed as increase ATF4 mRNA level at 30 uM incubated for 24 hrs by RT-qPCR analysis; type: functional, cell-based
Summary of the method: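 U-2OS at 1 × 10⁵/well in 6-well plates were grown 24 h to ~80% confluence, then treated 24 h versus DMSO. Total RNA (DNase-treated) was reverse-transcribed and ATF4 measured by SYBR Green qPCR. Expression was calculated by ΔΔCt against GAPDH, with DMSO set to 100%. Mean ± SD, n = 3.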

U2OS [2] = assay: Effect on glycolysis in human U2OS cells at 30 uM incubated for 24 hrs by pathway over-representation analysis; type: functional, cell-based
Summary of the method: (§1)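 U-2OS seeded at 1 × 10⁶ cells in T75 flasks, treated next day for 24 h at 37 °C versus DMSO. Cells were lysed by freeze–thaw, reduced with TCEP at 55 °C, alkylated with iodoacetamide, acetone-precipitated and trypsin-digested. Peptides were TMT-labelled, split into 10 fractions by high-pH C18, then run on nanoHPLC-MS/MS (orbitrap). Biological triplicates, with pathway over-representation analysis.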

U2OS [3] = assay: Upregulation of SLC2A1 expression in human U2OS cells at 10 to 30 uM incubated for 24 hrs by proteome profiling based analysis; type: functional, cell-based; conditions: dose 10-30 µM; summary of the method: as §1
U2OS [4] = assay: Upregulation of HMOX1 expression in human U2OS cells at 30 uM incubated for 24 hrs by proteome profiling based analysis; type: functional, cell-based; summary of the method: as §1
U2OS [5] = assay: Effect on mitochondrial dysfunction in human U2OS cells at 30 uM incubated for 24 hrs by pathway over-representation analysis; type: functional, cell-based; summary of the method: as §1
U2OS [6] = assay: Effect on mitochondrial respiration in human U2OS cells assessed as suppression of OCR level at 10 to 30 uM of acute treatment by Seahorse analysis; type: functional, cell-based; conditions: dose 10-30 µM
Summary of the method: (§2)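 Seahorse XFp Mito Stress Test on U-2OS, 2 × 10⁵ cells per well, seeded overnight. Assay medium was pH 7.4 DMEM with 2 mM GlutaMAX, 1 mM pyruvate and 25 mM glucose. For acute runs, compound was injected after 5 baseline reads, then 10 reads. Otherwise cells were pretreated 24 h. Then oligomycin A, FCCP and rotenone/antimycin A were added. OCR/ECAR were background-subtracted and normalized to the last baseline (100%). Mean ± SD, n = 3.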

U2OS [7] = assay: Effect on EIF2 level in human U2OS cells at 30 uM incubated for 24 hrs by proteome profiling based analysis; type: functional, cell-based; summary of the method: as §1
U2OS [8] = assay: Upregulation of HK2 expression in human U2OS cells at 10 to 30 uM incubated for 24 hrs by proteome profiling based analysis; type: functional, cell-based; conditions: dose 10-30 µM; summary of the method: as §1
U2OS [9] = assay: Effect on HIF1 signaling in human U2OS cells at 30 uM incubated for 24 hrs by pathway over-representation analysis; type: functional, cell-based; summary of the method: as §1
U2OS [10] = assay: Upregulation of EGLN1 expression in human U2OS cells at 10 to 30 uM incubated for 24 hrs by proteome profiling based analysis; type: functional, cell-based; conditions: dose 10-30 µM; summary of the method: as §1
U2OS [11] = assay: Effect on mitochondrial respiration in human U2OS cells assessed as suppression of OCR level at 30 uM measured after 24 hrs by Seahorse analysis relative to control; type: functional; summary of the method: as §2
U2OS [12] = assay: Effect on mitochondrial respiration in human U2OS cells assessed as suppression of OCR level measured after 24 hrs by Seahorse analysis; type: functional, cell-based; summary of the method: as §2
U2OS [13] = assay: Induction of mitochondrial fragmentation in human U2OS cells assessed as puncta-like staining at 30 to 50 uM incubated for 20 hrs by Mito Tracker Deep Red dye based CPA assay; type: functional, cell-based; conditions: dose 30-50 µM
Summary of the method: (§3)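 Cell Painting: U-2OS were seeded at 1600 cells/well, then dosed 4 h later for 20 h at 37 °C against a matched-% DMSO control. Live cells were stained 30 min with 100 nM MitoTracker Deep Red, then fixed in 3.7% formaldehyde and permeabilized with 0.1% Triton X-100. They were co-stained with phalloidin, concanavalin A, Hoechst, WGA and SYTO 14. Imaging was high-content, run as triplicate plates; features are Z-scores versus DMSO median/MAD.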

U2OS [14] = assay: Effect on glycolysis in human U2OS cells assessed as increase in ECAR level at 10 to 30 uM of acute treatment by Seahorse analysis; type: functional, cell-based; conditions: dose 10-30 µM; summary of the method: as §2
U2OS [15] = assay: Effect on mitochondrial morphology in human U2OS cells at high concentration incubated for 20 hrs by Mito Tracker Deep Red dye based CPA assay; type: functional, cell-based; summary of the method: as §3
U2OS [16] = assay: Effect on glucose metabolism in human U2OS cells at 30 uM incubated for 24 hrs by pathway over-representation analysis; type: functional, cell-based; summary of the method: as §1
U2OS [17] = assay: Induction of mitochondrial network fragmentation in human U2OS cells incubated for […] by CellLight Mitochondria-GFP assay; type: functional, cell-based; conditions: dose 30.0 µM
Summary of the method: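 U-2OS were transduced with CellLight Mitochondria-GFP BacMam 2.0 one day before treatment. 3000 cells/well were seeded in chamber slides. After compound addition, live cells were imaged by confocal microscopy (488/555 nm) continuously over 24 h at 37 °C, 5% CO₂.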

U2OS [18] = assay: Downregulation of MRPs level in human U2OS cells at 30 uM incubated for 24 hrs by proteome profiling based analysis; type: functional, cell-based; summary of the method: as §1
U2OS [19] = assay: Effect on mitochondrial membrane potential in human U2OS cells at 30 uM incubated for 24 hrs by TRME staining based analysis; type: functional, cell-based
Summary of the method: (§4)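 U-2OS (5 × 10³/well) were treated 24 h, then given 20 μM FCCP or 0.5% DMSO controls for 10 min. Cells were stained 30 min at 37 °C with 1 μM TMRE plus Hoechst-33342 in complete DMEM, washed, and imaged live in 0.2% BSA/PBS at 10× (TMRE ex/em 549/575 nm).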

U2OS [20] = assay: Downregulation of […] level in human U2OS cells at 10 to 30 uM incubated for 24 hrs by proteome profiling based analysis; type: functional, cell-based; conditions: dose 10-30 µM; summary of the method: as §1
U2OS [21] = assay: Inhibition of cell confluence in human U2OS cells at 10 to 50 uM measured after 48 hrs by PI/caspase-3/7 Green dye based analysis; type: functional; conditions: dose 10-50 µM
Summary of the method: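 U-2OS at 5000/well were incubated overnight, then given medium with compound or DMSO plus propidium iodide and CellEvent Caspase-3/7 Green. Cells were imaged hourly for 48 h by live-cell imaging. Phase confluence gave growth; red and green object confluence gave PI-positive cells and caspase-3/7 activity.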

U2OS [22] = assay: Induction of oxidative stress in human U2OS cells assessed as increase in mitochondrial superoxide level at 30 uM incubated for 1 hr by MitoSox Red staining based analysis; type: functional, cell-based
Summary of the method: (§5)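 U-2OS at 15,000/well were preloaded 30 min with 5 μM MitoSOX Red plus Hoechst in plain DMEM. They were then treated 60 min in complete DMEM, fixed in 0.5% paraformaldehyde, and imaged at 10×. Integrated MitoSOX intensity per cell was normalized to DMSO (0%) and 10 μM CDNB (100%). Mean ± SD, n = 3.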

HEK-293T = assay: Upregulation of HIF1 level in HEK293T cells transfected with HIF1/luc at 30 uM incubated for 24 hrs by Renilla luciferase base assay; type: functional, cell-based; conditions: Homo sapiens
Summary of the method: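 HEK293T were co-transfected (Lipofectamine 2000) with a PGK1-HRE-driven destabilized firefly luciferase reporter and constitutive TK-Renilla. Cells were seeded at 2.5 × 10⁴/well, then treated 24 h the next day, with 100 μM CoCl₂ and 10 μM ML228 as controls. Dual-Glo readout: firefly was normalized to Renilla and expressed as fold induction over DMSO.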

U2OS [23] = assay: Induction of integrated stress response in human U2OS cells assessed as increase ATF4 level at 30 uM incubated for 24 hrs by Western blot analysis; type: functional, cell-based
Summary of the method: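 U-2OS grown to 80% confluence in 6-well plates were treated 24 h at 37 °C versus DMSO. ATF4 was detected by immunoblotting, with vinculin as reference protein.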

U2OS [24] = assay: Effect on glycolysis in human U2OS cells assessed as increase in ECAR level at highest concentration measured after 24 hrs by Seahorse analysis; type: functional, cell-based; summary of the method: as §2
U2OS [25] = assay: Effect on oxidative phosphorylation in human U2OS cells at 30 uM incubated for 24 hrs by pathway over-representation analysis; type: functional, cell-based; summary of the method: as §1
U2OS [26] = assay: Effect on mitochondrial respiration in human U2OS cells assessed as suppression of OCR level at 10 to 30 uM measured after 24 hrs by Seahorse analysis; type: functional, cell-based; conditions: dose 10-30 µM; summary of the method: as §2
U2OS [27] = assay: Induction of oxidative stress in human U2OS cells assessed as increase in mitochondrial superoxide level at 10 uM incubated for 1 hr by MitoSox Red staining based analysis; type: functional, cell-based; summary of the method: as §5
U2OS [28] = assay: Induction of mitochondrial fragmentation in human U2OS cells assessed as puncta-like staining at 10 uM incubated for 20 hrs by Mito Tracker Deep Red dye based CPA assay; type: functional, cell-based; summary of the method: as §3
U2OS [29] = assay: Effect on HIF1 signaling in human U2OS cells incubated for 24 hrs by pathway over-representation analysis; type: functional, cell-based; summary of the method: as §1
U2OS [30] = assay: Effect on mitochondrial membrane potential in human U2OS cells at 10 uM incubated for 24 hrs by TRME staining based analysis; type: functional, cell-based; summary of the method: as §4

With `Cc1cc(C2CCCCC2)n(O)c(=O)c1` [CICLOPIROX] the Activity (U2OS [1]) was “Active”, the Activity (U2OS [2]) was “Active” and the Activity (U2OS [3]) was “Active”. The Activity (U2OS [4]) was “Active”, the Activity (U2OS [5]) was “Active” and the Activity (U2OS [6]) was “inactive”. For the same molecule, the Activity (U2OS [7]) was “Active”, the Activity (U2OS [8]) was “Active” and the Activity (U2OS [9]) was “Active”. The Activity (U2OS [10]) was “Active”, the Activity (U2OS [11]) was about 100% and the Activity (U2OS [12]) was “Dose-Dependent Effect”. The Activity (U2OS [13]) was “Active”, the Activity (U2OS [14]) was “inactive” and the Activity (U2OS [15]) was “Active”. The Activity (U2OS [16]) was “Active”, the Activity (U2OS [17]) was “Dose-Dependent Effect” and the Activity (U2OS [18]) was “Active”. For the same molecule, the Activity (U2OS [19]) was “inactive”, the Activity (U2OS [20]) was “Active” and the inhibition (U2OS [21]) was “inactive”. The Activity (U2OS [22]) was “Active”, the Activity (HEK-293T) was “Active” and the Activity (U2OS [23]) was “Active”. For the same molecule, the Activity (U2OS [24]) was “Active” and the Activity (U2OS [25]) was “Active”.
In the case of `COc1cc(OC)c2c(c1Cl)OC1(CCC3(CC1C)OCCc1c3c3cc(C)ccc3n1Cc1ccccc1)C2=O` (centres undefined), the Activity (U2OS [1]) is reported as “Active”, the Activity (U2OS [5]) is reported as “Active” and the Activity (U2OS [6]) is reported as “inactive”. The Activity (U2OS [26]) was “Active”, the Activity (U2OS [14]) was “inactive” and the Activity (U2OS [27]) was “Active”. For the same molecule, the inhibition (U2OS [21]) was “inactive”, the Activity (U2OS [28]) was “Active” and the Activity (U2OS [29]) was “inactive”. The Activity (U2OS [30]) was “inactive”, the Activity (U2OS [23]) was “Active” and the Activity (U2OS [24]) was “Active”. For the same molecule, the Activity (U2OS [25]) was “Active”.
